# How the values were obtained:
# [1] = biological target: GABA-A receptor; anion channel (Rattus norvegicus) (UniProt O09028+P15431+P18506+P18508+P19969+P20236+P23574+P23576+P28471+P28473+P30191+P62813+P63079+P63138+Q91ZM7+Q9ES14); test: Relative binding to GABA-A receptor in the presence and absence of GABA; type: protein-complex assay
# Outline: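 GABA shift ratio is IC50 without GABA divided by IC50 with GABA. Both were measured as [3H]Ro15-1788 (1 nM) displacement in washed rat cortical membranes, 1 h at 0–4 °C, with filtration and scintillation counting. The GABA arm also contained NaCl (400 mM) and GABA (200 mM, as printed). Curves used 10 concentrations in triplicate.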
# [2] = biological target: GABA-A receptor; anion channel; test: Partial agonistic activity against specific binding of [3H]-Ro-15-1788 to GABA-A Benzodiazepine receptor in rat cortex
# Outline: (§1)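 Rat brain (Sprague-Dawley) cortex homogenized in 50 mM Tris-citrate pH 7.4, centrifuged at 20000g, washed five times and stored at -80 °C. About 0.12 mg protein was incubated with [3H]Ro15-1788 (1 nM final) for 1 h at 0–4 °C. Nonspecific binding was defined with 10 μM Ro14-7437. Bound label was separated by filtration and counted by scintillation. IC50 was taken from 10-concentration curves run in triplicate.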
# [3] = biological target: GABA-A receptor; anion channel; test: Specific binding of [3H]Ro-151788 to GABA-A Benzodiazepine receptor in rat cortex; outline: as §1
Ratio [1],IC50 [2] [nM],IC50 [3] [nM],SMILES
1.1,–,0.58,COc1cccc(-n2[nH]c3c(cnc4ccccc43)c2=O)c1
0.94,0.38,–,COc1ccc(-n2nc3c4ccccc4[nH]cc-3c2=O)cc1
0.97,–,2.1,COc1ccc2c(c1)ncc1c(=O)n(-c3ccccc3)[nH]c12
–,–,990,COc1ccccc1-n1[nH]c2c(cnc3ccccc32)c1=O
0.91,–,0.38,COc1ccc2ncc3c(=O)n(-c4ccccc4)[nH]c3c2c1

# More lines, now with the values behind:
SMILES,Ratio [1],IC50 [2] [nM],IC50 [3] [nM]
O=C1C2C=Nc3ccccc3C2=NN1c1ccccc1 (stereo not drawn) [CGS-8216],0.99,0.13,–
O=C1C2C=Nc3ccccc3C2=NN1c1ccc(Cl)cc1 (stereo not drawn) [CGS-9896],1.07,0.56,–
O=c1c2cnc3ccc(Cl)cc3c2[nH]n1-c1ccccc1Cl,1.34,–,8
O=c1c2cnc3ccc(Cl)cc3c2[nH]n1-c1ccc(Cl)cc1,1.47,–,4
O=c1c2cnc3ccc(Cl)cc3c2[nH]n1-c1ccccc1,1.1,–,0.24
O=c1c2cnc3ccccc3c2[nH]n1-c1ccccc1Cl,1,–,70
O=c1c2cnc3ccccc3c2[nH]n1-c1cccc(Cl)c1,1.7,–,3.9
